ChEMBL document CHEMBL5058577, “EUbOPEN Chemogenomics Library 2 (Multiplex)” (2022)

System: HEK-293T
Assay: Multiplex assay against HEK293T
Type: toxicity, cell-based
Conditions: human
Outline: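 Four dyes were applied at seeding to live cells: Hoechst33342, BioTracker Green Microtubule Cytoskeleton Dye, MitoTracker Red and Annexin V Alexa Fluor 680. Imaging after compound addition used a CQ1 microscope at 37°C and 5% CO2. CellPathfinder machine-learning gating then sorted cells into Hoechst high-intensity objects or normal cells, normal cells into healthy, pyknosed or fragmented nuclei, and pyknosed cells into mitotic or apoptotic, with tubulin, mitochondrial-mass and membrane-permeability phenotypes given as per cents of healthy-nucleus cells.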

[1] = 12 h, 1 µM, compound concentration 1 uM, replicate 1
[2] = 12 h, 1 µM, compound concentration 1 uM, replicate 2
[3] = 12 h, 10 µM, compound concentration 10 uM, replicate 1
[4] = 12 h, 10 µM, compound concentration 10 uM, replicate 2
[5] = 24 h, 1 µM, compound concentration 1 uM, replicate 1
[6] = 24 h, 1 µM, compound concentration 1 uM, replicate 2
[7] = 24 h, 10 µM, compound concentration 10 uM, replicate 1
[8] = 24 h, 10 µM, compound concentration 10 uM, replicate 2
[9] = 48 h, 1 µM, compound concentration 1 uM, replicate 1
[10] = 48 h, 1 µM, compound concentration 1 uM, replicate 2
[11] = 48 h, 10 µM, compound concentration 10 uM, replicate 1
[12] = 48 h, 10 µM, compound concentration 10 uM, replicate 2

CCCCC1=NC2(CCCC2)C(=O)N1Cc1ccc(-c2ccccc2-c2nnn[nH]2)cc1 [IRBESARTAN]
Population Apoptotic (%) [1]: 24% | Population Fragmented Nuclei (%) [1]: 9% | Population Healthy Nuclei (%) [1]: 79% | Population Hoechst High Intensity Objects (%) [1]: 9% | Population Membrane Permeable-Phenotype (%) [1]: 0% | Population Mitochondria Different-Phenotype (%) [1]: 34% | Population Mitotic Cells (%) [1]: 75% | Population Normal (%) [1]: 91% | Population Pyknosed Nuclei (%) [1]: 10% | Population Tubulin-Different-Phenotype (%) [1]: 17% | Total Cell Count [1]: 500 | Population Apoptotic (%) [2]: 28% | Population Fragmented Nuclei (%) [2]: 8% | Population Healthy Nuclei (%) [2]: 78% | Population Hoechst High Intensity Objects (%) [2]: 4% | Population Mitochondria Different-Phenotype (%) [2]: 63% | Population Mitotic Cells (%) [2]: 71% | Population Normal (%) [2]: 95% | Population Pyknosed Nuclei (%) [2]: 12% | Population Tubulin-Different-Phenotype (%) [2]: 20% | Total Cell Count [2]: 353 | Population Apoptotic (%) [3]: 50% | Population Fragmented Nuclei (%) [3]: 7% | Population Healthy Nuclei (%) [3]: 70% | Population Hoechst High Intensity Objects (%) [3]: 5% | Population Membrane Permeable-Phenotype (%) [3]: 2% | Population Mitochondria Different-Phenotype (%) [3]: 46% | Population Mitotic Cells (%) [3]: 50% | Population Normal (%) [3]: 94% | Population Pyknosed Nuclei (%) [3]: 22% | Population Tubulin-Different-Phenotype (%) [3]: 50% | Total Cell Count [3]: 219 | Population Apoptotic (%) [4]: 56% | Population Fragmented Nuclei (%) [4]: 6% | Population Healthy Nuclei (%) [4]: 78% | Population Hoechst High Intensity Objects (%) [4]: 13% | Population Membrane Permeable-Phenotype (%) [4]: 0% | Population Mitochondria Different-Phenotype (%) [4]: 66% | Population Mitotic Cells (%) [4]: 43% | Population Normal (%) [4]: 86% | Population Pyknosed Nuclei (%) [4]: 15% | Population Tubulin-Different-Phenotype (%) [4]: 33% | Total Cell Count [4]: 351 | Population Apoptotic (%) [5]: 31% | Population Fragmented Nuclei (%) [5]: 9% | Population Healthy Nuclei (%) [5]: 79% | Population Hoechst High Intensity Objects (%) [5]: 4% | Population Membrane Permeable-Phenotype (%) [5]: 0% | Population Mitochondria Different-Phenotype (%) [5]: 24% | Population Mitotic Cells (%) [5]: 68% | Population Normal (%) [5]: 95% | Population Pyknosed Nuclei (%) [5]: 10% | Population Tubulin-Different-Phenotype (%) [5]: 15% | Total Cell Count [5]: 625 | Population Apoptotic (%) [6]: 34% | Population Healthy Nuclei (%) [6]: 80% | Population Hoechst High Intensity Objects (%) [6]: 7% | Population Mitochondria Different-Phenotype (%) [6]: 45% | Population Mitotic Cells (%) [6]: 65% | Population Normal (%) [6]: 92% | Population Pyknosed Nuclei (%) [6]: 9% | Population Tubulin-Different-Phenotype (%) [6]: 14% | Total Cell Count [6]: 456 | Population Apoptotic (%) [7]: 27% | Population Fragmented Nuclei (%) [7]: 6% | Population Healthy Nuclei (%) [7]: 77% | Population Hoechst High Intensity Objects (%) [7]: 3% | Population Membrane Permeable-Phenotype (%) [7]: 1% | Population Mitochondria Different-Phenotype (%) [7]: 37% | Population Mitotic Cells (%) [7]: 72% | Population Normal (%) [7]: 96% | Population Pyknosed Nuclei (%) [7]: 15% | Population Tubulin-Different-Phenotype (%) [7]: 32% | Total Cell Count [7]: 287 | Population Apoptotic (%) [8]: 41% | Population Fragmented Nuclei (%) [8]: 11% | Population Hoechst High Intensity Objects (%) [8]: 10% | Population Membrane Permeable-Phenotype (%) [8]: 0% | Population Mitochondria Different-Phenotype (%) [8]: 49% | Population Mitotic Cells (%) [8]: 58% | Population Normal (%) [8]: 89% | Population Pyknosed Nuclei (%) [8]: 11% | Population Tubulin-Different-Phenotype (%) [8]: 22% | Total Cell Count [8]: 434 | Population Apoptotic (%) [9]: 29% | Population Fragmented Nuclei (%) [9]: 11% | Population Healthy Nuclei (%) [9]: 81% | Population Hoechst High Intensity Objects (%) [9]: 3% | Population Membrane Permeable-Phenotype (%) [9]: 0% | Population Mitochondria Different-Phenotype (%) [9]: 21% | Population Mitotic Cells (%) [9]: 70% | Population Normal (%) [9]: 96% | Population Pyknosed Nuclei (%) [9]: 7% | Population Tubulin-Different-Phenotype (%) [9]: 15% | Total Cell Count [9]: 958 | Population Apoptotic (%) [10]: 23% | Population Fragmented Nuclei (%) [10]: 9% | Population Healthy Nuclei (%) [10]: 84% | Population Hoechst High Intensity Objects (%) [10]: 2% | Population Membrane Permeable-Phenotype (%) [10]: 1% | Population Mitochondria Different-Phenotype (%) [10]: 19% | Population Mitotic Cells (%) [10]: 76% | Population Normal (%) [10]: 97% | Population Pyknosed Nuclei (%) [10]: 6% | Population Tubulin-Different-Phenotype (%) [10]: 8% | Total Cell Count [10]: 705 | Population Apoptotic (%) [11]: 25% | Population Fragmented Nuclei (%) [11]: 15% | Population Healthy Nuclei (%) [11]: 75% | Population Hoechst High Intensity Objects (%) [11]: 1% | Population Membrane Permeable-Phenotype (%) [11]: 0% | Population Mitochondria Different-Phenotype (%) [11]: 21% | Population Mitotic Cells (%) [11]: 75% | Population Normal (%) [11]: 98% | Population Pyknosed Nuclei (%) [11]: 9% | Population Tubulin-Different-Phenotype (%) [11]: 15% | Total Cell Count [11]: 473 | Population Apoptotic (%) [12]: 46% | Population Fragmented Nuclei (%) [12]: 12% | Population Healthy Nuclei (%) [12]: 80% | Population Hoechst High Intensity Objects (%) [12]: 3% | Population Mitochondria Different-Phenotype (%) [12]: 26% | Population Mitotic Cells (%) [12]: 53% | Population Normal (%) [12]: 96% | Population Pyknosed Nuclei (%) [12]: 6% | Total Cell Count [12]: 684
